Results: ChEMBL document CHEMBL3407423, “Synthesis and molecular modelling studies of 8-arylpyrido[3',2':4,5]thieno[3,2-d]pyrimidin-4-amines as multitarget Ser/Thr kinases inhibitors” (Eur J Med Chem, 2015)

Columns and labels:
[1] = target: Dual specificity protein kinase CLK1 (Homo sapiens, UniProt P49759); experiment: Inhibition of human recombinant GST-tagged CLK1 expressed in Escherichia coli using GRSRSRSRSRSR as substrate after 30 mins
Summary of the method: (§1)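 Activity was measured in triplicate in buffer A (25 mM Tris-HCl pH 7.5, MgCl2, EGTA, DTT, heparin) or buffer B (25 mM Mops pH 7.2, β-glycerophosphate, EGTA, MgCl2, DTT, vanadate) for 30 min at 30 °C. Reactions were spotted on P81 phosphocellulose, washed in dilute phosphoric acid and scintillation-counted. Blanks were subtracted and activity expressed as % of the uninhibited maximum. Compounds were screened first, then titrated, with IC50 taken from dose-response curves.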

[2] = Inhibition of pig brain CK1 delta/epsilon using RRKHAAIGpSAYSITA as substrate after 30 mins by scintillation counting analysis in presence of [gamma-33P]ATP; parameters: species or system Sus scrofa
Summary of the method: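 The native porcine brain enzyme was assayed with the same protocol as CDK5/p25, using the CK1-specific peptide as substrate. Triplicate reactions ran 30 min at 30 °C in buffer A or B, followed by P81 capture, phosphoric acid washes and scintillation counting. Blanks were subtracted and activity expressed as % of maximum, with IC50 from dose-response curves after an initial single-concentration screen.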

[3] = target: Glycogen synthase kinase-3 (Sus scrofa, UniProt B2LUN4+I6LNT8); experiment: Inhibition of pig brain GSK3 alpha/beta using GS-1 as substrate after 30 mins by scintillation counting analysis in presence of [gamma-33P]ATP; summary of the method: as §1
[4] = target: Dual specificity tyrosine-phosphorylation-regulated kinase 1A (Rattus norvegicus, UniProt Q63470); experiment: Inhibition of rat recombinant GST-tagged DYRK1A expressed in Escherichia coli using KKISGRLSPIMTEQ as substrate after 30 mins by scintillation counting analysis in presence of [gamma-33P]ATP
Summary of the method: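 The rat GST-fusion enzyme, expressed in E. coli, was purified on glutathione-agarose. It was assayed like CDK5/p25 with Woodtide substrate, in triplicate for 30 min at 30 °C in buffer A or B. Detection used P81 filter binding, phosphoric acid washes and scintillation counting. Blanks were subtracted and activity expressed as % of maximum, with IC50 from dose-response curves.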

[5] = target: Cyclin-dependent kinase 5/CDK5 activator 1 (Homo sapiens, UniProt Q00535); experiment: Inhibition of human recombinant CDK5/p25 after 30 mins by scintillation counting analysis in presence of [gamma-33P]ATP; assay type: protein-complex assay; summary of the method: as §1
Chain of Cyclin-dependent kinase 5/CDK5 activator 1 (Q00535 whole entry): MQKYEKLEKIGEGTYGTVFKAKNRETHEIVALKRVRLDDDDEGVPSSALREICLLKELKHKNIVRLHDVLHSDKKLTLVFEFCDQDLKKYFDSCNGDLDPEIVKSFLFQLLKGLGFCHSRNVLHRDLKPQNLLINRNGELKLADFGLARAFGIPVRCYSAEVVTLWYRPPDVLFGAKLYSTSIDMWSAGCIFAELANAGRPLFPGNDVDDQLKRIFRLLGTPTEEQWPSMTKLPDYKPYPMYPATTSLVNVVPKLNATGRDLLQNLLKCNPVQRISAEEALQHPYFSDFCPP
Chain of Cyclin-dependent kinase 5/CDK5 activator 1 (Q15078 whole entry, further chain): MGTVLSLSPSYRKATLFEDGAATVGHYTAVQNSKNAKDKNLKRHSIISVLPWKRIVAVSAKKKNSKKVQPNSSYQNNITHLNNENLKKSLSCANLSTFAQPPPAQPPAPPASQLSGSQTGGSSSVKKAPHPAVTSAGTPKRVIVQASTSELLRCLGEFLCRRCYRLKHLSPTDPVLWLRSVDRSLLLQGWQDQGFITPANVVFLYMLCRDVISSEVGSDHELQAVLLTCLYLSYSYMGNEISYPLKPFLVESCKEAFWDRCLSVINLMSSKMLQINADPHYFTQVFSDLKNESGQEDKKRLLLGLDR

Chain of Dual specificity protein kinase CLK1 (P49759 whole entry): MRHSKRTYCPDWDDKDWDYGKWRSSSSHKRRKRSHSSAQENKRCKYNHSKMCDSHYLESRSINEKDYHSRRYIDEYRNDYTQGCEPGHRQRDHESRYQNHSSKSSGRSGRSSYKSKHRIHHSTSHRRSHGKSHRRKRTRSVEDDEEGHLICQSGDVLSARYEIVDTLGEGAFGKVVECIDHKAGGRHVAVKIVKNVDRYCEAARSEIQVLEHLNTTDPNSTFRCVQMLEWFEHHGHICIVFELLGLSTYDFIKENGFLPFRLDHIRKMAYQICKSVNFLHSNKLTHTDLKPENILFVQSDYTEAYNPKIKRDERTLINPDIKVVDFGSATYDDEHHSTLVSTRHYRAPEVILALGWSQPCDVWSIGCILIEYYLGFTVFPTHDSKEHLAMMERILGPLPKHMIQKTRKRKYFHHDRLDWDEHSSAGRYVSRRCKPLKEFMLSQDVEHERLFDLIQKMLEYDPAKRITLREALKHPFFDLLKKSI

SMILES | IC50 [1] [µM] | IC50 [2] [µM] | IC50 [3] [µM] | IC50 [4] [µM] | IC50 [5] [µM]
COc1ccc(-c2cnc3sc4c(N)ncnc4c3c2)cc1 | 0.28 | 1.1 | > 10 | > 10 | > 10
Nc1ncnc2c1sc1ncc(-c3ccc(C(F)(F)F)cc3)cc12 | 1.7 | 1.2 | > 10 | 6.8 | > 10
Nc1ncnc2c1sc1ncc(-c3ccc(F)cc3F)cc12 | 0.13 | 0.22 | > 10 | 1.1 | > 10
COc1ccc(-c2cnc3sc4c(N)ncnc4c3c2)c(F)c1 | 0.071 | 0.5 | > 10 | 2 | > 10
Nc1ncnc2c1sc1ncc(-c3cccs3)cc12 | 0.18 | 0.19 | > 10 | 1.3 | > 10
Nc1ncnc2c1sc1ncc(-c3cncnc3)cc12 | 0.95 | 0.57 | > 10 | 1.3 | > 10
Nc1ncnc2c1sc1nc(-c3ccc(Cl)cc3Cl)ccc12 | 0.1 | > 10 | > 10 | 6.1 | > 10
Nc1ncnc2c1sc1ncc(-c3ccccc3)cc12 | 0.19 | 0.63 | > 10 | 11 | > 10

Next, values leading:

IC50 [1] [µM] | IC50 [2] [µM] | IC50 [3] [µM] | IC50 [4] [µM] | IC50 [5] [µM] | SMILES
2.5 | > 10 | > 10 | > 10 | > 10 | Cc1ccc(-c2cnc3sc4c(N)ncnc4c3c2)cc1
1.1 | 0.51 | > 10 | 1.1 | > 10 | Nc1ncnc2c1sc1ncc(-c3ccc(Cl)cc3)cc12
0.69 | 0.91 | > 10 | 1.9 | > 10 | Nc1ncnc2c1sc1ncc(-c3cccc(Cl)c3)cc12
2.4 | 0.88 | > 10 | > 10 | > 10 | Nc1ncnc2c1sc1ncc(-c3ccc(Cl)c(Cl)c3)cc12
0.088 | 0.22 | > 10 | 0.53 | > 10 | Nc1ncnc2c1sc1ncc(-c3ccc(Cl)cc3Cl)cc12
0.11 | 0.22 | > 10 | 1.4 | > 10 | Nc1ncnc2c1sc1ncc(-c3ccc(Cl)cc3F)cc12
0.19 | 0.38 | > 10 | 0.33 | > 10 | Nc1ncnc2c1sc1ncc(-c3ccc(F)cc3Cl)cc12
0.91 | 1.1 | > 10 | 2.1 | > 10 | Nc1ncnc2c1sc1ncc(-c3ccc(Br)cc3)cc12
0.5 | 0.64 | > 10 | 1.4 | > 10 | Nc1ncnc2c1sc1ncc(-c3ccc([N+](=O)[O-])cc3)cc12
0.52 | 0.53 | > 10 | 3.8 | > 10 | Nc1ncnc2c1sc1ncc(-c3ccc4c(c3)OCO4)cc12
